Data taken from article PMC3878182 (Xenobiotica; the fate of foreign compounds in biological …, 2013).

Columns and labels:
liver tissue slices [1] = test: Liver slice viability; assay type: cell-based, Sprague-Dawley rats
Procedure, shortened: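 Liver slices came from adult rats, either naive or pretreated with PB or DEX, taken 24 h after the last dose into cold Krebs-Henseleit buffer, pH 7.5. Two slices per vial in 2 mL buffer received test compound (final 5 μM) or DMSO, 2 h, 37 °C, 5 % CO2/95 % air. LDH in medium and homogenate gave % release = A1×D1/(A1×D1+A2×D2); viable was <30 %.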

[2] = system: hippocampal slice cultures; test: LDH release in hippocampal slice cultures; assay type: cell-based, Sprague Dawley rats (PND4 pups); conditions: PCB 136 ≤ 5 μM for 14 d
Procedure, shortened: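 Hippocampi from PND4 pups of timed-pregnant Sprague Dawley rats were cultured as slices. From 5 DIV, racemic test compound or vehicle (0.1 % DMSO) was added to 1 mL medium, renewed every 2 days for 14 days. LDH release was measured with a membrane-integrity fluorescence kit. Mean ± SEM, n = 2 wells per group.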

liver tissue slices [3] = test: Formation of hydroxylated PCB 136 metabolites in liver tissue slices; assay type: in vitro ADME, Sprague-Dawley rats; conditions: for ΣOH-PCB as percent of PCB 136: PCB 136 5 μM (10 nmol), 2 h, slices plus medium
[4] = system: hippocampal slice cultures; test: Propidium iodide; assay type: cell-based, Sprague Dawley rats (PND4 pups)
[5] = system: hippocampal tissue slices; test: PCB 136 levels in hippocampal tissue slice cultures relative to medium; assay type: in vitro ADME, Sprague Dawley rats (PND4 pups); conditions: for Medium-to-tissue slice ratio of PCB 136: day 14
Procedure, shortened: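 Hippocampi from PND4 rat pups were cultured as slices. From 5 DIV, racemic test compound (5 μM; vehicle 0.1% DMSO) was added to 1 mL medium per well, renewed every 2 days for 14 days. Medium from each change and slices at day 14 were stored at −20 °C and analysed. The medium-to-slice ratio was taken at day 14.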

liver tissue slices [6] = test: PCB 136 levels and partitioning in liver tissue slice incubations; assay type: in vitro ADME, Sprague-Dawley rats
Procedure, shortened: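 Two liver slices were placed in 2 mL K-H buffer and given test compound (final 5 μM; 10 nmol per incubation; DMSO) for 2 h at 37 °C, 5% CO2/95% air. Slices were washed in cold buffer and homogenized. Medium and homogenate were quantified by GC-63Ni-μECD (DB1-MS column); calibration was linear over 1–1000 ng/mL. Slice levels are per mg protein and as % of dose. n=2 or 3 animals, triplicate incubations, mean ± SD.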

ryanodine receptor (RyR) = conditions: ref Pessah et al., 2006; cited from earlier work
[7] = Effect of inducer treatment on body and liver weights of rats; assay type: in vivo, Sprague-Dawley rats; conditions: i.p. inducer treatment
CYP3A2 = test: Hepatic P450 transcript levels; assay type: in vivo, Sprague-Dawley rats; conditions: liver slices from male rats
CYP1A2 = test: Hepatic P450 transcript levels; assay type: in vivo, Sprague-Dawley rats; conditions: liver slices from male rats
[8] = DEX-treated female rats, PCB 136 5 μM (10 nmol), 2 h, 37°C
[9] = DEX-treated male rats, PCB 136 5 μM (10 nmol), 2 h, 37°C
[10] = PB-treated female rats, PCB 136 5 μM (10 nmol), 2 h, 37°C
[11] = PB-treated male rats, PCB 136 5 μM (10 nmol), 2 h, 37°C
[12] = naïve control (CTL) female rats, PCB 136 5 μM (10 nmol), 2 h, 37°C
[13] = naïve control (CTL) male rats, PCB 136 5 μM (10 nmol), 2 h, 37°C

For `Clc1ccc(Cl)c(-c2c(Cl)ccc(Cl)c2Cl)c1Cl` [PCB 136, 2,2′,3,3′,6,6′-hexachlorobiphenyl], the “Acute toxicity to liver slices” value (liver tissue slices [1]; 2 h incubation with PCB 136 at 5 μM) was “not acutely toxic”, the “LDH release to the medium” value (liver tissue slices [1]; all slices used in the PCB 136 metabolism experiments, 2 h incubation) was 13.2 ± 6.6% and the LDH release (liver tissue slices [1]; slices treated with PCB 136 5 μM, 2 h) was 13.1 ± 6.6%. The “LDH release relative to vehicle controls” value [2] was “did not significantly alter LDH release”, the “ΣOH-PCB as percent of PCB 136” value (liver tissue slices [3]; DEX-treated female rats) was 2.7 ± 1.3% and the “ΣOH-PCB as percent of PCB 136” value (liver tissue slices [3]; PB-treated female rats) was 5.3 ± 1.1%. The “ΣOH-PCB as percent of PCB 136” value (liver tissue slices [3]; PB-treated male rats) was 11 ± 2.7%, the “Percent of total PCB 136 metabolized to OH-PCBs” value (liver tissue slices [3]; liver slices from female rats, within 2 h) was no more than 5% and the “Percent of total PCB converted to OH-PCBs” value (liver tissue slices [3]; liver slices from male rats) was “at least 11%”. The “ΣOH-PCB as percent of PCB 136” value (liver tissue slices [3]; naïve control (CTL) male rats) was 1.1 ± 0.4%, the “PI uptake (confocal images)” value ([4]; PCB 136 at 5 μM for 14 days vs vehicle) was “no significant differences” and the PI uptake ([4]; racemic PCB 136 at 5 or 10 μM, 3 d exposure from 5 DIV, vs vehicle) was “had no significant effect on PI uptake”. For the same compound, the “PCB 136 in slices as percent of the PCB 136 (1.8 μg) added on day 12” value ([5]; female pups) was 1.5 ± 0.8%, the “Average PCB 136 amount associated with the tissue slices” value ([5]; female pups, after 14 days) was 27 ± 15 ng and the “Medium-to-tissue slice ratio of PCB 136” value ([5]; female pups) was 24 ± 8. For the same compound, the “PCB 136 in slices as percent of total PCB dose added” value ([5]; female pups, total dose 12.6 μg) was 0.2%, the “PCB 136 in slices as percent of the PCB 136 (1.8 μg) added on day 12” value ([5]; male pups) was 1.8 ± 0.3% and the “PCB 136 amount associated with tissue slices” value ([5]; male pups, after 14 days) was 32 ± 6 ng. For the same compound, the “Medium-to-tissue slice ratio of PCB 136” value ([5]; male pups) was 26 ± 10, the “PCB 136 in slices as percent of total PCB dose” value ([5]; male pups, total dose 12.6 μg) was 0.3% and the “Average PCB 136 concentration in the incubation medium” value ([5]; slice cultures from female pups, 5 μM racemic PCB 136, 14 days) was 830 ± 80 ng/mL. For the same compound, the “Average PCB 136 levels in the incubation medium” value ([5]; slice cultures from male pups, 5 μM racemic PCB 136, 14 days) was 570 ± 220 ng/mL, the “PCB 136 in medium” value (liver tissue slices [6]; [8]) was 6.7 ± 0.7 nmol and the “PCB 136 in tissue slices” value (liver tissue slices [6]; [8]) was 2.1 ± 0.3 nmol. For the same compound, the “PCB 136 in tissue slices” value (liver tissue slices [6]; DEX-treated female rats, PCB 136 5 μM, 2 h) was 42 ± 14 ng/mg protein, the “PCB 136 in medium” value (liver tissue slices [6]; [9]) was 5.7 ± 0.3 nmol and the “PCB 136 in tissue slices” value (liver tissue slices [6]; [9]) was 1.8 ± 0.4 nmol. The “PCB 136 in tissue slices” value (liver tissue slices [6]; DEX-treated male rats, PCB 136 5 μM, 2 h) was 27 ± 7 ng/mg protein, the “PCB 136 in medium” value (liver tissue slices [6]; [10]) was 9.5 ± 0.5 nmol and the “PCB 136 in tissue slices” value (liver tissue slices [6]; [10]) was 2.5 ± 0.4 nmol. For the same compound, the “PCB 136 in tissue slices” value (liver tissue slices [6]; PB-treated female rats, PCB 136 5 μM, 2 h) was 53 ± 10 ng/mg protein, the “PCB 136 in medium” value (liver tissue slices [6]; [11]) was 8.6 ± 0.4 nmol and the “PCB 136 in tissue slices” value (liver tissue slices [6]; [11]) was 1.3 ± 0.3 nmol. For the same compound, the “PCB 136 in tissue slices” value (liver tissue slices [6]; PB-treated male rats, PCB 136 5 μM, 2 h) was 21 ± 6 ng/mg protein, the “Percent of total PCB 136 associated with liver tissue slices” value (liver tissue slices [6]; both sexes, all treatment groups) was 13–25% and the “PCB 136 in tissue slices as percent of total PCB 136 dose added” value (liver tissue slices [6]; female liver slices, 2 h) was 21–25%. The “PCB 136 in tissue slices as percent of total PCB 136 dose” value (liver tissue slices [6]; male liver slices, 2 h) was 13–23%, the “PCB 136 in medium” value (liver tissue slices [6]; [12]) was 8.5 ± 0.1 nmol and the “PCB 136 in tissue slices” value (liver tissue slices [6]; [12]) was 2.4 ± 0.5 nmol. The “PCB 136 in tissue slices” value (liver tissue slices [6]; naïve control (CTL) female rats, PCB 136 5 μM, 2 h) was 45 ± 15 ng/mg protein, the “PCB 136 in medium” value (liver tissue slices [6]; [13]) was 6.3 ± 0.3 nmol and the “PCB 136 in tissue slices” value (liver tissue slices [6]; [13]) was 2.3 ± 0.1 nmol. The “PCB 136 in tissue slices” value (liver tissue slices [6]; naïve control (CTL) male rats, PCB 136 5 μM, 2 h) was 33 ± 5 ng/mg protein and the “RyR activity / sensitization” value (ryanodine receptor (RyR)) was “RyR active”.

With `CCC1(c2ccccc2)C(=O)NC(=O)NC1=O` [Phenobarbital (PB), phenobarbital] the Liver weight ([7]; female rats) was 10.1 ± 0.4 g, the “Liver-to-final body weight ratio” value ([7]; female rats) was 4.5 ± 0.2 and the “Percent change in body weight” value ([7]; female rats) was 5.5 ± 1.3%. For the same compound, the Liver weight ([7]; male rats) was 16.0 ± 2.0 g, the “Liver-to-final body weight ratio” value ([7]; male rats) was 5.3 ± 0.9 and the “Percent change in body weight” value ([7]; male rats) was −2.0 ± 7.0%. The “CYP3A2 transcript level vs CTL” value (CYP3A2) was “significantly induced by DEX but not PB” and the “CYP1A2 transcript level vs CTL” value (CYP1A2) was “not changed”.
